# What was measured:
# [1] = molecular target: Poly [ADP-ribose] polymerase 1 (Homo sapiens, UniProt P09874); assay: Inhibition of full length recombinant human N-terminal GST-tagged PARP1 expressed in Baculovirus infected Sf9 cells using TACS-Sapphire as substrate measured after 1 hr by colorimetric assay; details: read-out: IC50
# Mus musculus [2] = species: Mus musculus; assay: (§1) Inhibition of TNKS in mouse 3T3L1 cells assessed as upregulation of GLUT4 by measuring increase in insulin-stimulated glucose uptake at 1 uM using 2-deoxy-D-[2,6-3H]glucose as substrate pretreated for 1 hr followed by insulin stimulation for 30 mins and subsequent addition of substrate measured after 5 mins by scintillation counter; format: cell-based; set-up: scale not given: the % may be the effect or the level left
# Procedure, shortened: (§2)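 3T3-L1 fibroblasts were grown in DMEM and differentiated to adipocytes with insulin, dexamethasone and isobutylmethylxanthine, then used 10-12 d later. Cells were serum-starved 2 h at 37°C and given compound for 1 h. After KRH washes (pH 7.4), cells were held 30 min with compound, with or without 100 nM insulin. 2-Deoxy-D-[2,6-³H]glucose was added for 5 min.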
# [3] = molecular target: T1, Protein mono-ADP-ribosyltransferase PARP10 (Homo sapiens, UniProt Q53GL7); assay: Inhibition of PARP10 (unknown origin)
# T1 sequence (Q53GL7 whole entry): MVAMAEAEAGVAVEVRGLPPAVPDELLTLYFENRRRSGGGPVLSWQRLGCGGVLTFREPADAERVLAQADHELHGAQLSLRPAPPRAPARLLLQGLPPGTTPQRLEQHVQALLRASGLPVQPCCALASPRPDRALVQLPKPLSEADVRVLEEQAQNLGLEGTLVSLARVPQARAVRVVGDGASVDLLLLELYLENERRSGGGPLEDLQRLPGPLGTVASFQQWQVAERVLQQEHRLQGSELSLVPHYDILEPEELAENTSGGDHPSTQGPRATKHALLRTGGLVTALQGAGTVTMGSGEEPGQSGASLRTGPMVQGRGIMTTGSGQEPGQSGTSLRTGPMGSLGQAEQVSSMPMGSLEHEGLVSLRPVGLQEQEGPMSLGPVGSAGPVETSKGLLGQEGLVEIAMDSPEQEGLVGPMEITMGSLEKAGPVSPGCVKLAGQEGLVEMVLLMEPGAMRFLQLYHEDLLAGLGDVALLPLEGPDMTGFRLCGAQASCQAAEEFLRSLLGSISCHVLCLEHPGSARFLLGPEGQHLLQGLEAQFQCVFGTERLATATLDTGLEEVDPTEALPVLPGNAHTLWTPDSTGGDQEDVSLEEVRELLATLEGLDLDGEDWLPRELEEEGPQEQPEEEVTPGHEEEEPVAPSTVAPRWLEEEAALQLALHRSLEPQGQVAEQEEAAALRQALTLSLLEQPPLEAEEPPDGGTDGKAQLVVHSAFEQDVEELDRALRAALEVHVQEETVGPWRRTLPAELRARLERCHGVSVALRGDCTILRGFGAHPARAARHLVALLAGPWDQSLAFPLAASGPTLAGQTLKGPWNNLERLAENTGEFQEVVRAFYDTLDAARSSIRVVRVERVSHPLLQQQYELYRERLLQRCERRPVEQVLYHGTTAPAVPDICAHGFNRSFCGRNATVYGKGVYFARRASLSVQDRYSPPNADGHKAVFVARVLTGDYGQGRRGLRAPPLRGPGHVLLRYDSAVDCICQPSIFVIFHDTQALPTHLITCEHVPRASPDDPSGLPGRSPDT
# Mus musculus [4] = species: Mus musculus; assay: as §1, with “100 nM” for “1 uM”; format: cell-based; set-up: scale not given: the % may be the effect or the level left; procedure, shortened: as §2
# [5] = molecular target: Protein mono-ADP-ribosyltransferase PARP4 (Homo sapiens, UniProt Q9UKK3); assay: Inhibition of PARP4 (unknown origin)
# Protein mono-ADP-ribosyltransferase PARP4, sequence (Q9UKK3 whole entry): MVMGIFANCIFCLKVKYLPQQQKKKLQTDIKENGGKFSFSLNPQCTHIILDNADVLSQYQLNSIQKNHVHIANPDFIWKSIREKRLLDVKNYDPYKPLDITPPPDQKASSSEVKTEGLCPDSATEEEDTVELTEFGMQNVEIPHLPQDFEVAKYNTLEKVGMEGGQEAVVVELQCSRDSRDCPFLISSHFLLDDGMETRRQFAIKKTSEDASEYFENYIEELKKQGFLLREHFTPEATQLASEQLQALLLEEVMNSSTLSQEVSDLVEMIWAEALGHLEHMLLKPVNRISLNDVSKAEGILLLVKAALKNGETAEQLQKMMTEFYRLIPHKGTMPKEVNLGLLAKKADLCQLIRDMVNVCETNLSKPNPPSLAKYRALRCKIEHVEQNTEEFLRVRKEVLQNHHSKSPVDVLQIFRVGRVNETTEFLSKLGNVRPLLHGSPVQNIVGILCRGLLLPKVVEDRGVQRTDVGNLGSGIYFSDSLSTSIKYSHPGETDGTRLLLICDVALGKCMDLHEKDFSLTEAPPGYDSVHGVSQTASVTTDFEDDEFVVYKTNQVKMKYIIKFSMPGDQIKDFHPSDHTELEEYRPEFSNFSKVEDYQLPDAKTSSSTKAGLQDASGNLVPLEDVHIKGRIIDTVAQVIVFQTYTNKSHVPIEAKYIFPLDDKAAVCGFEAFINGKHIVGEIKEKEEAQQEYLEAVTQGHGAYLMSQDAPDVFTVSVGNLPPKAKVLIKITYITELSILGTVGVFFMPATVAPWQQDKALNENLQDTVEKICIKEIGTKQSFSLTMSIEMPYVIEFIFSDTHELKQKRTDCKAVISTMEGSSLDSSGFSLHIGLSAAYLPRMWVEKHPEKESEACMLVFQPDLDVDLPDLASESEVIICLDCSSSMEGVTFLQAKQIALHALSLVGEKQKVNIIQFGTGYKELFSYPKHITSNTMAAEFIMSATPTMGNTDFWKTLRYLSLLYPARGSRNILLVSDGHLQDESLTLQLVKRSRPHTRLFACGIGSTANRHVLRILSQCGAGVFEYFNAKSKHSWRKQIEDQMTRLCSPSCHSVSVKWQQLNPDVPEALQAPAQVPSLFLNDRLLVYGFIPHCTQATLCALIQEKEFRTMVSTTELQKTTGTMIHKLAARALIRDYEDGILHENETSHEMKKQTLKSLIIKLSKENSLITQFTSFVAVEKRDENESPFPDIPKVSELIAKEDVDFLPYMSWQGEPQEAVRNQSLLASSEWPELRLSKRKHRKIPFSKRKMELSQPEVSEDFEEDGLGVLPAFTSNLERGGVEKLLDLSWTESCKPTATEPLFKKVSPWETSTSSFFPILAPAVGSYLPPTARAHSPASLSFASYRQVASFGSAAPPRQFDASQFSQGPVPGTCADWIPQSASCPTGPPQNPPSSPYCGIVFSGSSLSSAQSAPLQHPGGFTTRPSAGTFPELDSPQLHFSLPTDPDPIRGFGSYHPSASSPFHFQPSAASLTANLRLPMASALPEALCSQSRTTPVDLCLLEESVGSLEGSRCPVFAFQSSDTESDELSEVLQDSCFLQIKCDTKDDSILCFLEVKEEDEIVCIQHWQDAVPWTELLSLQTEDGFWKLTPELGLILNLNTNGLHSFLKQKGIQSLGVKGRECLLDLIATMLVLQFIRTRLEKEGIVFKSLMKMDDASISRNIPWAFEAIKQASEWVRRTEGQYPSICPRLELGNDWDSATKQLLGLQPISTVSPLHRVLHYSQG
# 3T3-L1 = assay: Effect on glucose uptake in mouse 3T3L1 cells at 1 uM using 2-deoxy-D-[2,6-3H]glucose as substrate pretreated for 1 hr followed substrate addition measured after 5 mins by scintillation counter; format: ADME, cell-based; details: 3t3-l1, 5 min; procedure, shortened: as §2
# [6] = molecular target: T2, Protein mono-ADP-ribosyltransferase PARP3 (Homo sapiens, UniProt Q9Y6F1); assay: Inhibition of PARP3 (unknown origin)
# T2 sequence (Q9Y6F1 whole entry): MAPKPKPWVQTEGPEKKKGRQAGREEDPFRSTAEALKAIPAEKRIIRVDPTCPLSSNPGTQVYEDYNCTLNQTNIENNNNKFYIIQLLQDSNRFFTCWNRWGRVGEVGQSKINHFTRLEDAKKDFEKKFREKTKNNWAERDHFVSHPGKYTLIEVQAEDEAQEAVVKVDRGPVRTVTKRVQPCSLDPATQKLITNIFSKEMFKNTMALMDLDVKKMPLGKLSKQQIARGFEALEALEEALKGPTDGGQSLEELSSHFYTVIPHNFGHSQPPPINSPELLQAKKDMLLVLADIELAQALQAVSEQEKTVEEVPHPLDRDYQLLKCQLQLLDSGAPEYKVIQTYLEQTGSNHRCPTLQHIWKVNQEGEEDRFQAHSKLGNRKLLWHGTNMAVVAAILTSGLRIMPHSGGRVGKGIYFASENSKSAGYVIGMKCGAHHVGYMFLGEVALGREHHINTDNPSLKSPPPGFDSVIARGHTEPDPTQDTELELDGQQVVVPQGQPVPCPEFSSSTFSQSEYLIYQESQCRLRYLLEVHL
# [7] = Inhibition of tankyrase (unknown origin) expressed in TCF/LEF-HEK293 cells assessed as inhibition of Wnt/beta-catenin signaling pathway in Wnt3a conditioned medium measured after 20 hrs by luciferase reporter gene assay; format: cell-based; details: Homo sapiens
# [8] = molecular target: T3, Protein mono-ADP-ribosyltransferase PARP12 (Homo sapiens, UniProt Q9H0J9); assay: Inhibition of PARP12 (unknown origin)
# T3 sequence (Q9H0J9 whole entry): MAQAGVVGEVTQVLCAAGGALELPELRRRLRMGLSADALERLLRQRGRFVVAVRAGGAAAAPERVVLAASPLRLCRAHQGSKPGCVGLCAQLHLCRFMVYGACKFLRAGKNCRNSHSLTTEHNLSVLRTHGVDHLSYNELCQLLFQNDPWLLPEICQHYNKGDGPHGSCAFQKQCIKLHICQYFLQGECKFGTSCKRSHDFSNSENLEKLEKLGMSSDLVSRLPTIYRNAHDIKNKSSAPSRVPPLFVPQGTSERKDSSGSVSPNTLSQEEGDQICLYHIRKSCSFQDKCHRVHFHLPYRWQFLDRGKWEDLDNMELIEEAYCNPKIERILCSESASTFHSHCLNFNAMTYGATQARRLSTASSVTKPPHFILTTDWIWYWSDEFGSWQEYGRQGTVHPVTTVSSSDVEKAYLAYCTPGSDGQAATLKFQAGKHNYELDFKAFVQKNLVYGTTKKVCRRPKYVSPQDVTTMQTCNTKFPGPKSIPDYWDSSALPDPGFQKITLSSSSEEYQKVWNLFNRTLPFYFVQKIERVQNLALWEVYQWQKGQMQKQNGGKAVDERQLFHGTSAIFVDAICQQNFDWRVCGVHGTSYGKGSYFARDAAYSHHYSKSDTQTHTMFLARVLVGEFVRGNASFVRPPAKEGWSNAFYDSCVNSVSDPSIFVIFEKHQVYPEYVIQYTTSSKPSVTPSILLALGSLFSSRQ
# Poly [ADP-ribose] polymerase 1, sequence (P09874 whole entry): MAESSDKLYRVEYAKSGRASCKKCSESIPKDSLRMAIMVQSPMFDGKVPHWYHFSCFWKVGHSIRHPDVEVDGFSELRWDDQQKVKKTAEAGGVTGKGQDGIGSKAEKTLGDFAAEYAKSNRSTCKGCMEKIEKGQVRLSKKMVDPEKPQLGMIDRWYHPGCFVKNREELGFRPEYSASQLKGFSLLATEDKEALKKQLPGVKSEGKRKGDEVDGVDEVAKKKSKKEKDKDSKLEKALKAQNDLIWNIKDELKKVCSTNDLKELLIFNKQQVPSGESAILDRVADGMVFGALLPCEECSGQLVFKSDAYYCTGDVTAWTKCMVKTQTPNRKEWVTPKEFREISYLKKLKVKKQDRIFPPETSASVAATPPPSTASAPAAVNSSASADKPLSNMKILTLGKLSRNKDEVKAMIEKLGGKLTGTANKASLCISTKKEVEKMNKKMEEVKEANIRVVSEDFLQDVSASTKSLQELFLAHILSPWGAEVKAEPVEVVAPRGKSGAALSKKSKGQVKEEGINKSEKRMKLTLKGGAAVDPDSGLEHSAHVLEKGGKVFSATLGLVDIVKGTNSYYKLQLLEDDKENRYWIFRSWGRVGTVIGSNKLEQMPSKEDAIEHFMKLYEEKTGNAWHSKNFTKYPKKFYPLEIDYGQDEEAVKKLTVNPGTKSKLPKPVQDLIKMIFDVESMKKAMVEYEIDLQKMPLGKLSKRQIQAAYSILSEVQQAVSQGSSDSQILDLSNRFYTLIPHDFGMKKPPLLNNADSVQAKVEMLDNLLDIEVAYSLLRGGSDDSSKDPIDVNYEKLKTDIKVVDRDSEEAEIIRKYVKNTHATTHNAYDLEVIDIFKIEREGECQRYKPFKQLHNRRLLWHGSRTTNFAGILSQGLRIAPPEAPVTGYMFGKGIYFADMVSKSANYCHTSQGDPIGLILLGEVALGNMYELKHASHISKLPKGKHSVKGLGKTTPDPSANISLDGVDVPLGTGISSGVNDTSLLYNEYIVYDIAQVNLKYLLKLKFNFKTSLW
Compound,IC50 [1] [µM],Activity (Mus musculus [2]) [%],IC50 [3] [µM],Activity (Mus musculus [4]) [%],IC50 [5] [µM],Activity (3T3-L1),IC50 [6] [µM],IC50 ([7]; read-out: IC50) [µM],IC50 ([7]; read-out: pIC50 (converted)) [µM],IC50 [8] [µM]
Cc1cccc2c(=O)[nH]c(CCC(=O)Nc3ccc(C(=O)Nc4cccc5cccnc45)cc3)nc12,6.5,20,> 100,20,65,Non-Toxic,45,0.037,0.0372,> 100
O=C(CCc1nc2ccccc2c(=O)[nH]1)Nc1ccc(C(=O)Nc2cccc3cccnc23)cc1,8.2,20,> 100,40,69,Non-Toxic,40,0.029,0.0288,> 100

# Reference: ChEMBL document CHEMBL4002591 (J Med Chem, 2017)
